Assay results reported in ChEMBL document CHEMBL1141088, “A new pyridazine series of GABAA alpha5 ligands” (J Med Chem, 2005).

Tests used:
[1] = biological target: T1, GABA-A receptor; alpha-5/beta-3/gamma-2 (Homo sapiens, UniProt P18507+P28472+P31644); test: Negative logarithm of effective concentration against GABA-A alpha-5-beta-3-gamma-2 receptor; type: protein-complex assay
T1 sequence (P18507 whole entry): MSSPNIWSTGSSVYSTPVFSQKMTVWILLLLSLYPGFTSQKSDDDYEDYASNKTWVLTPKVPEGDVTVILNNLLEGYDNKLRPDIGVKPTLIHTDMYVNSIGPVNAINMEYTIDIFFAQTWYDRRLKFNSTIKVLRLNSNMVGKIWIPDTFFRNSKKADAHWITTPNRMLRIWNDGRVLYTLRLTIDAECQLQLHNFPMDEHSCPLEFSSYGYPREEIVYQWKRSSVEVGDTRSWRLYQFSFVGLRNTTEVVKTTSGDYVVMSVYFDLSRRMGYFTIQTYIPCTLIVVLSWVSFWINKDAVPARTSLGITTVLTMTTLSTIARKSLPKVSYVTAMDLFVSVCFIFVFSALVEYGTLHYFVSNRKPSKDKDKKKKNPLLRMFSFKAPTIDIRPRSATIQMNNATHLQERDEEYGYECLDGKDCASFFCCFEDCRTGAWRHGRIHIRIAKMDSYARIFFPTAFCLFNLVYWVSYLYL
T1 sequence (P28472 whole entry): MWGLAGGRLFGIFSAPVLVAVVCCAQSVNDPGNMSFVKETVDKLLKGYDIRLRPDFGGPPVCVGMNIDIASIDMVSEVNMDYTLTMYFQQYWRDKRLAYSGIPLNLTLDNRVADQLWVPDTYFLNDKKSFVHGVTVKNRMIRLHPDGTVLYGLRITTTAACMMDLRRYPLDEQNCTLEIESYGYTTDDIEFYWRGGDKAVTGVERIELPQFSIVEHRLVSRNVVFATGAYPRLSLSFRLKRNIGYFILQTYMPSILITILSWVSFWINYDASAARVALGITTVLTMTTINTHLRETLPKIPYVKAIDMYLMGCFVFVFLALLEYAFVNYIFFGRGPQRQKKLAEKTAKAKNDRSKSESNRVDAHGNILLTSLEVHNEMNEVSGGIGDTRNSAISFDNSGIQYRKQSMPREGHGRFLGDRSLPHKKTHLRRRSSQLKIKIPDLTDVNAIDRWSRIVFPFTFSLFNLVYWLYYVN
T1 sequence (P31644 whole entry): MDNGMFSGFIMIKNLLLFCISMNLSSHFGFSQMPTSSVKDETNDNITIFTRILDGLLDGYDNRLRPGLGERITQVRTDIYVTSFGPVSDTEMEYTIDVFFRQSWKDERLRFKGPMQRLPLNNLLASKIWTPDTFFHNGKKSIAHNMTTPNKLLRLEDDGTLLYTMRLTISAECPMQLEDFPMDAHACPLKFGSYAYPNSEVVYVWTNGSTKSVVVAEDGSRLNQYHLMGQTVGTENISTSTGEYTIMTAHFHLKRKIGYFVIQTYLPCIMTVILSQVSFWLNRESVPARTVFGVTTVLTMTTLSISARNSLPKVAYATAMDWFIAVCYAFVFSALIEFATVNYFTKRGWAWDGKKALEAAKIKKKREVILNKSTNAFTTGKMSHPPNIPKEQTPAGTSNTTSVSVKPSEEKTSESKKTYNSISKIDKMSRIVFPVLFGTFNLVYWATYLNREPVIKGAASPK
Outline: (§1)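 Whole-cell patch clamp of L(tk-) cells stably expressing human α1, α3 or α5 β3γ2s, perfused with bicarbonate saline pH 7.2, CsCl pipette solution pH 7.3. Drugs applied by double-barrelled pipette; GABA in 5 s pulses at 30 s intervals. Modulation measured against a GABA EC20 set for each cell; curves fitted to a Hill equation.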

[2] = biological target: GABA-A receptor; alpha-1/beta-3/gamma-2 (Homo sapiens) (UniProt P14867+P18507+P28472); test: Maximum inhibition of GABA EC20 response at GABA-A receptor alpha-1-beta-3-gamma-2, n=4; type: protein-complex assay; outline: as §1
[3] = biological target: T2, GABA-A receptor; alpha-1/beta-3/gamma-2 (Homo sapiens, UniProt P14867+P18507+P28472); test: Negative logarithm of effective concentration against GABA-A alpha-1-beta-3-gamma-2 receptor; type: protein-complex assay; outline: as §1
T2 sequence (P14867 whole entry): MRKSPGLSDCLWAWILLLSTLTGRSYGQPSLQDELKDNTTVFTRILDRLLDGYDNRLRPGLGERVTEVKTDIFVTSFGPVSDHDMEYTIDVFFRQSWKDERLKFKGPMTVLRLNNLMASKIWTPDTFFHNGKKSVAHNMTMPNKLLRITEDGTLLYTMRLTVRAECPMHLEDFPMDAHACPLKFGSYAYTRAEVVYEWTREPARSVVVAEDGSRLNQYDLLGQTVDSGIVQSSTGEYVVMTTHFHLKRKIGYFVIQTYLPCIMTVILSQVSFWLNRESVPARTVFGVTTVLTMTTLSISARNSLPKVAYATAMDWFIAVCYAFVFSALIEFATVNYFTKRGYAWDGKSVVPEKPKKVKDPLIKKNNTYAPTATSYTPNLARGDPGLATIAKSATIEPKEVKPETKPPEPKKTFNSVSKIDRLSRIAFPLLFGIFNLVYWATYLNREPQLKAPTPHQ
T2 sequence (P18507 whole entry): T1 sequence (P18507 whole entry)
T2 sequence (P28472 whole entry): T1 sequence (P28472 whole entry)

[4] = biological target: T3, GABA-A receptor; alpha-5/beta-3/gamma-2 (Homo sapiens) (UniProt P18507+P28472+P31644); test: Efficacy at GABAA alpha-5-beta-3-gamma-2 receptor expressed in mouse fibroblast L(tk-) cells measured at 300 nM derived from at least three plates/day screened over a minimum of 2 days; type: functional, cell-based
Outline: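 FRET membrane-potential (VIPR) assay in L(tk-) cells with receptor expression induced 24 h by 1 µM dexamethasone. Dye-loaded 30 min in low-Cl- HEPES buffer pH 7.4: 4 µM CC2-DMPE, 1 µM DiSBAC2(3), 0.5 mM tartrazine. Basal read 8 s, compound at 300 nM, half-maximal GABA 22 s later, 1 Hz reads. Background-subtracted 460/580 nm ratio, normalized to DMCM as -100%.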

[5] = biological target: T3, GABA-A receptor; alpha-5/beta-3/gamma-2 (Homo sapiens); test: Maximum inhibition of GABA EC20 response at GABA-A receptor alpha-5-beta-3-gamma-2, n=4; type: protein-complex assay; outline: as §1
[6] = biological target: GABA-A receptor; alpha-3/beta-3/gamma-2 (Homo sapiens) (UniProt P18507+P28472+P34903); test: Maximum inhibition of GABA EC20 response at GABA-A receptor alpha-3-beta-3-gamma-2,n=3; type: protein-complex assay; outline: as §1
[7] = Half life of compound determined after iv administration at 1 mg/kg dose as a solution(1 mg/mL) in a PEG 300:H2O(3:1); type: ADME, organism-based; design: dose 1 mg/kg, route intravenous; conditions: rat, in vivo
Outline: (§2)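 Single rat, cannulated, given 100 units heparin, recovered 48 h, fasted overnight. Dosed 1 mg/kg iv bolus (1 mL/kg) in PEG 300:water 3:1. Serial blood sampled to 6 h and plasma analysed by LC-MS/MS with diazepam internal standard. Cl in mL/min/kg from plasma, T1/2 in hours from 1–3 h data, Vdss in L/kg.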

[8] = Clearance of compound determined after iv administration at 1 mg/kg dose as a solution(1 mg/mL) in a PEG 300:H2O(3:1); type: ADME, organism-based; design: dose 1 mg/kg, route intravenous; conditions: rat, in vivo; outline: as §2

EC50 [1]: 7.41 nM | Maximum inhibition [2]: -23% | EC50 [3]: 2.95 nM | Efficacy [4]: -32 | Maximum inhibition [5]: -37% | Maximum inhibition [6]: -16% | half-life [7]: 36 min | clearance [8]: 36 mL/min/kg
Compound: N#Cc1cccc(-c2cnnc(-c3ccccc3)c2)c1
